Results on 11 compounds are retold here after ChEMBL document CHEMBL1155908, “Muscarinic receptor 1 agonist activity of novel N-arylthioureas substituted 3-morpholino arecoline derivatives in Alzheimer's presenile dementia models” (Bioorg Med Chem, 2008).

The term IC50 denotes the concentration that gives 50% inhibition. As a reminder, the Ki is a dissociation constant, usually derived from enzyme kinetics or from competition with a known ligand.

Experiment [1] concerns the target T1, Muscarinic acetylcholine receptor M1 (Rattus norvegicus, UniProt P08482).
T1 sequence (P08482 whole entry): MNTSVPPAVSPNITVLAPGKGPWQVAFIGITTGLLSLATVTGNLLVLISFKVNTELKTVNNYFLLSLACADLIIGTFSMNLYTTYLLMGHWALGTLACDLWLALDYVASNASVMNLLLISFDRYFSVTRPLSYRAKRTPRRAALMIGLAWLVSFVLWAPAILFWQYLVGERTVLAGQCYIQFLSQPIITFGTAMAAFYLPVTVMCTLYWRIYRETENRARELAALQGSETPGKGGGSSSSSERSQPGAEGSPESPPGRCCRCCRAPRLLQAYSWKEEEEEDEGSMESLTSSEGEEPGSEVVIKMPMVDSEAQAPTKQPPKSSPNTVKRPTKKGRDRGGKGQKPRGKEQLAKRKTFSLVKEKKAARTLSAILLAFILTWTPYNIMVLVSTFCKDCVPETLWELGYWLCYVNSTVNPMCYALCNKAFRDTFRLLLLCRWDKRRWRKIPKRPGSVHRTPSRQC
The experiment can be described thus: Displacement of [3H]QNB from muscarinic M1 receptor Wistar rat cortex synaptosomal membrane. Put shortly: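 Male Wistar rat cortex synaptosomal membranes were prepared in Tris–HCl 50 mmol/L pH 7.4 with 0.32 mol/L sucrose, spun at 1000g then 32,000g at 4 °C, and resuspended in 50 mmol/L phosphate buffer pH 7.4 with MgCl2. Membrane protein was incubated with 0.2 nM [3H]QNB and displacer for 2 h at 37 °C, then GF/B filtered and counted by scintillation. IC50 and Ki were obtained by curve analysis.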
(In a radioligand displacement assay an active substance lowers the binding of a labelled ligand.)

Experiment [2] has as its system Cortex. The experiment can be described thus: Stimulation of (1,4,5)-trisphosphate formation in Wistar rat cerebral cortex relative to basal. Format: functional. More on the design: concentration or dose not given beside the values. The method in brief:
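Rat cerebral cortex slices were labelled with [3H]myoinositol, then stimulated with compound at 1–500 µmol/l. Basal IP3 was measured, and acetylcholine iodide served as the reference stimulus. [3H]IP3 formed was counted by liquid scintillation. Values are mean and SD of three experiments, each run in duplicate.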

The species entered for experiment [3] is Rattus norvegicus. The experiment can be described thus: Effect on scopolamine-induced spartial working memory loss in Wistar rat on Y maze assessed as alteration behavior. In kind it is functional. The method in brief:
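Y maze, male Wistar rats, 200–250 g. Compound plus scopolamine was given 30 min before free exploration. Arm entries were recorded visually. Alternation was scored as successive entries into all three arms over overlapping triplets. Percent alternation = actual alternations / (total entries − 2) × 100.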

For experiment [4], the species on record is Rattus norvegicus. The experiment can be described thus: Reversal of scopolamine-induced learning impairment and memory loss in Wistar rat on elevated plus maze assessed as transfer latency time on day 1 relative to control. In kind it is functional. Put shortly:
(§1)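 Elevated plus maze, male Wistar rats. Scopolamine alone or with compound was given 30 min before a 90 s exploration, and saline 0.9% was given to controls. Transfer latency from the open-arm end to a closed arm was timed on day 1, then retested in the same animals on day 2. Mean ± SEM.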

The species named for experiment [5] is Rattus norvegicus. The experiment can be described thus: Reversal of scopolamine-induced learning impairment and memory loss in Wistar rat on elevated plus maze assessed as transfer latency time on day 2 relative to control. In kind it is functional. The method in brief: as §1
Experiment [6] is filed under the species Rattus norvegicus. The experiment can be described thus: Reversal of scopolamine-induced memory loss in Wistar rat assessed as reduction of number of mistakes relative to control. In kind it is functional. The method in brief:
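Passive avoidance step-down task run on male Wistar rats, 200–250 g, n = 8, with scopolamine-induced memory loss. Mistakes were counted. The dose range tested was 0.05–0.2 mg/kg, and 0.1 mg/kg was used in the in vivo studies.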

SMILES strings stand for the structures. Activity calls are given as the source filed them. No cut-off for these calls is given here.

As for `COc1ccccc1NC(=S)N1CCOC(C2=CCCN(C)C2)C1` (centres undefined), in experiment [1], the concentration for half-maximal inhibition (IC50) was 362 µM and affinity was put at a Ki of 98 µM. In experiment [2], this compound had an Activity of 100%.

For the compound `CN1CCC=C(C2CN(C(=S)Nc3ccc(Cl)cc3)CCO2)C1` (centres undefined), the half-maximal inhibitory concentration (IC50) in experiment [1] amounted to 1.2 µM. Also, the Ki in experiment [1] amounted to 0.31 µM. The Activity in experiment [3] was 64%; in experiment [2], 216%; in experiment [4] it was 34 s; in experiment [5] it was 9 s; in experiment [6] it was 10.

In experiment [1], `CN1CCC=C(C2CN(C(=S)Nc3ccc(Cl)cc3Cl)CCO2)C1` (centres undefined) showed a concentration for half-maximal inhibition (IC50) of 112 µM and an inhibition constant Ki of 31 µM. Besides, the Activity in experiment [2] is reported as 116%. The result in experiment [6] was Active.

`CN1CCC=C(C2CN(C(=S)Nc3ccccc3Cl)CCO2)C1` (centres undefined) came in with an IC50 in experiment [1] of 515 µM. The same compound had a Ki in experiment [1] of 214 µM. The values for the Activity in experiment [2], in experiment [4] and in experiment [5] were 100%, 60 s and 43 s, respectively.

`CC(=O)OCC[N+](C)(C)C` [ACETYLCHOLINE] had an Activity in experiment [2] of 268%.

Take `CN1CCC=C(C2CN(C(=S)Nc3ccc(F)cc3)CCO2)C1` (centres undefined): the IC50 in experiment [1] was found to be 31 µM. For the same compound, in experiment [1], the inhibition constant (Ki) was determined as 7 µM. For the same compound, the Activity in experiment [3] amounted to 61%; in experiment [2] it was 155%; in experiment [6], 11. Besides, the result in experiment [4] and in experiment [5] was Active.

Turning to `COc1ccc(NC(=S)N2CCOC(C3=CCCN(C)C3)C2)cc1` (centres undefined), the IC50 in experiment [1] turned out to be 15 µM. The affinity in experiment [1] corresponds to a Ki of 4 µM. Besides, the Activity in experiment [3] is on record as 60%; in experiment [2] it was 178%; in experiment [6], 10. The outcome in experiment [4] and in experiment [5] was Active.

Consider `CN1CCC=C(C2CN(C(=S)Nc3ccccc3F)CCO2)C1` (centres undefined), for which, in experiment [1], the IC50 stood at 67 µM. Besides, in experiment [1], the Ki was 15 µM. Besides, the Activity in experiment [3] was 58%; in experiment [2] it was 129%. The outcome in experiment [6] was Active.

Turning to `CN1CCC=C(C2CN(C(=S)Nc3ccccc3)CCO2)C1` (centres undefined), in experiment [1], the IC50 was 153 µM and affinity was put at a Ki of 49 µM. In addition, in experiment [2], the Activity is given as 101%.

For the compound `COc1cccc(NC(=S)N2CCOC(C3=CCCN(C)C3)C2)c1` (centres undefined), in experiment [1], the IC50 is 120 µM and the Ki is 41 µM. The Activity in experiment [2] is recorded as 106%. Moreover, the outcome in experiment [6] was Active.

For `CN1CCC=C(C2CN(C(=S)Nc3cccc(Cl)c3)CCO2)C1` (centres undefined), in experiment [1], the 50% inhibitory concentration (IC50) came out at 236 µM and the Ki came out at 85 µM. This compound also came in with an Activity in experiment [2] of 103%.
